≈ marks a conversion by molar mass, not a printed value. Calls of active or inactive are those of the source. The rule behind the calls is not given here.
Key:
[1] = target: T1, Heat shock protein HSP90 (Homo sapiens) (UniProt P07900+P08238); experiment: Inhibition of HSP90 C-terminal in human MCF7 cells assessed as reduction in Akt protein expression incubated for 24 hrs by Western blot method; type: cell-based
Method in brief: (§1)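 MCF7 cells incubated 24 h with various concentrations, then client protein levels read by Western blot. β-Actin served as loading control. AT13387 (1.0 µM), an N-terminal Hsp90 inhibitor, was the positive control.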

MCF7 [2] = experiment: Induction of apoptosis in human MCF7 cells assessed as early apoptotic cells level at 2.5 uM incubated for 24 hrs by Annexin V-FITC and propidium iodide staining based flow cytometry (reference value: 1.93%); type: functional
MCF7 [3] = experiment: Induction of apoptosis in human MCF7 cells assessed as necrotic cells level at 2.5 uM incubated for 24 hrs by Annexin V-FITC and propidium iodide staining based flow cytometry (reference value: 0.51%); type: functional
MCF7 [4] = experiment: Induction of apoptosis in human MCF7 cells assessed as early apoptotic cells level at 5 uM incubated for 24 hrs by Annexin V-FITC and propidium iodide staining based flow cytometry (reference value: 1.93%); type: functional
MCF7 [5] = experiment: Induction of apoptosis in human MCF7 cells assessed as necrotic cells level at 5 uM incubated for 24 hrs by Annexin V-FITC and propidium iodide staining based flow cytometry (reference value: 0.51%); type: functional
Mus musculus [6] = experiment: Toxicity in BALB/c mouse implanted with mouse 4T1 cells assessed as induction of body weight loss at 10 mg/kg/day, ip for 2 weeks measured every 2 days; type: organism-based; conditions: in vivo
Method in brief: (§2)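 4T1 tumor-bearing BALB/c mice were given vehicle, 10 or 30 mg/kg ip daily for 2 weeks from mean tumor volume 50 mm³. Body weight was monitored during treatment.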

MCF7 [7] = experiment: Induction of apoptosis in human MCF7 cells assessed as viable cells level at 5 uM incubated for 24 hrs by Annexin V-FITC and propidium iodide staining based flow cytometry (reference value: 93.37%); type: functional
MCF7 [8] = experiment: Induction of apoptosis in human MCF7 cells assessed as viable cells level at 10 uM incubated for 24 hrs by Annexin V-FITC and propidium iodide staining based flow cytometry (reference value: 93.37%); type: functional
SK-BR-3 = experiment: Antiproliferative activity against human SKBR3 cells incubated for 72 hrs by MTT assay; type: functional, cell-based; conditions: SK-BR-3, 72 h
Method in brief: (§3)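 MTT antiproliferation assay in MCF7 and SKBr3 breast cancer cells; IC50 determined.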

MCF7 [9] = experiment: Induction of apoptosis in human MCF7 cells assessed as early apoptotic cells level at 10 uM incubated for 24 hrs by Annexin V-FITC and propidium iodide staining based flow cytometry (reference value: 1.93%); type: functional
[10] = Permeability coefficient of the compound at pH 7.4 by double-sink PAMPA; type: ADME; conditions: read-out: permeability
Method in brief: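 Double-sink PAMPA at pH 7.4 on a PAMPA Explorer instrument; Pe reported as mean ± SD, n = 3.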

MCF7 [11] = experiment: Induction of apoptosis in human MCF7 cells assessed as late apoptotic cells level at 5 uM incubated for 24 hrs by Annexin V-FITC and propidium iodide staining based flow cytometry (reference value: 4.19%); type: functional
4T1 [12] = experiment: Antitumor activity against mouse 4T1 cells implanted in BALB/c mouse assessed as inhibition of lung metastasis at 10 mg/kg/day, ip for 2 weeks measured every 2 days by H and E staining; type: functional, organism-based
Method in brief: (§4)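 4T1 tumor-bearing BALB/c mice were dosed ip daily for 2 weeks with vehicle, 10 or 30 mg/kg, starting at mean tumor volume 50 mm³. Lung tissue was then examined for metastasis.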

[13] = Distribution coefficient, log D of the compound at pH 7.4; type: physicochemical; conditions: octanol/water
Method in brief: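 Log D at pH 7.4 measured on a PULSE platform.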

MCF7 [14] = experiment: Induction of apoptosis in human MCF7 cells assessed as necrotic cells level at 10 uM incubated for 24 hrs by Annexin V-FITC and propidium iodide staining based flow cytometry (reference value: 0.51%); type: functional
MCF7 [15] = experiment: Antiproliferative activity against human MCF7 cells incubated for 72 hrs by MTT assay; type: functional, cell-based; conditions: MCF7, 72 h; method in brief: as §3
Mus musculus [16] = experiment: Toxicity in BALB/c mouse implanted with mouse 4T1 cells assessed as induction of body weight loss at 30 mg/kg/day, ip for 2 weeks measured every 2 days; type: organism-based; conditions: in vivo; method in brief: as §2
MCF7 [17] = experiment: Induction of heat shock response in human MCF7 cells assessed as effect on HSP90 protein expression at 1 to 10 uM incubated for 24 hrs by Western blot method; type: cell-based; conditions: mcf7, 24 h; method in brief: as §1
MCF7 [18] = experiment: Induction of apoptosis in human MCF7 cells assessed as viable cells level at 2.5 uM incubated for 24 hrs by Annexin V-FITC and propidium iodide staining based flow cytometry (reference value: 93.37%); type: functional
4T1 [19] = experiment: Antitumor activity against mouse 4T1 cells implanted in BALB/c mouse assessed as inhibition of lung metastasis at 30 mg/kg/day, ip for 2 weeks measured every 2 days by H and E staining; type: functional, organism-based; method in brief: as §4
[20] = target: T1, Heat shock protein HSP90 (Homo sapiens); experiment: Inhibition of HSP90 C-terminal in human MCF7 cells assessed as reduction in CDK6 protein expression incubated for 24 hrs by Western blot method; type: cell-based; method in brief: as §1
[21] = target: T1, Heat shock protein HSP90 (Homo sapiens); experiment: Inhibition of HSP90 C-terminal in human MCF7 cells assessed as reduction in ERK protein expression incubated for 24 hrs by Western blot method; type: cell-based; method in brief: as §1
MCF7 [22] = experiment: Induction of apoptosis in human MCF7 cells assessed as late apoptotic cells level at 2.5 uM incubated for 24 hrs by Annexin V-FITC and propidium iodide staining based flow cytometry (reference value: 4.19%); type: functional
4T1 [23] = experiment: Antitumor activity against mouse 4T1 cells implanted in BALB/c mouse assessed as inhibition of tumor growth at 10 mg/kg/day, ip for 2 weeks measured every 2 days; type: functional; conditions: 4T1, ip, read-out: TGI
Method in brief: (§5)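 BALB/c mice bearing 4T1 breast tumors were dosed ip daily for 2 weeks with vehicle, 10 or 30 mg/kg, starting once mean tumor volume reached 50 mm³. Tumor diameters were measured every two days; TGI derived.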

MCF7 [24] = experiment: Induction of heat shock response in human MCF7 cells assessed as effect on HSP70 protein expression at 1 to 10 uM incubated for 24 hrs by Western blot method; type: cell-based; conditions: mcf7, 24 h; method in brief: as §1
MCF7 [25] = experiment: Inhibition of cell migration in human MCF7 cells incubated for 24 hrs by wound healing assay; type: functional, cell-based
Method in brief: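 Wound healing in MCF7 cells: the monolayer was scratched with a 200 µL sterile pipette tip, treated 24 h at various concentrations, then imaged.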

[26] = Intrinsic aqueous solubility of the compound; type: physicochemical
Method in brief: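 Intrinsic aqueous solubility determined on a Gemini Profiler instrument.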

4T1 [27] = experiment: Antitumor activity against mouse 4T1 cells implanted in BALB/c mouse assessed as inhibition of tumor growth at 30 mg/kg/day, ip for 2 weeks measured every 2 days; type: functional; conditions: 4T1, ip, read-out: TGI; method in brief: as §5
MCF7 [28] = experiment: Induction of apoptosis in human MCF7 cells assessed as late apoptotic cells level at 10 uM incubated for 24 hrs by Annexin V-FITC and propidium iodide staining based flow cytometry (reference value: 4.19%); type: functional

## Cc1cc(NCCN2CCCCC2)nc2ccc(NC(=O)c3ccc(Cl)c(Cl)c3)cc12
[1]
  inhibition: Dose-dependent effect
MCF7 [2]
  Activity: 1.57%
MCF7 [3]
  Activity: 0.8%
MCF7 [4]
  Activity: 5.21%
MCF7 [5]
  Activity: 3.13%
Mus musculus [6]
  Activity: Non-Toxic
MCF7 [7]
  Activity: 78.86%
MCF7 [8]
  Activity: 42.69%
SK-BR-3
  IC50: 1.8 µM
MCF7 [9]
  Activity: 20.22%
[10]
  Papp: 47.3 ×10⁻⁶ cm/s
MCF7 [11]
  Activity: 12.8%
4T1 [12]
  inhibition: Active
[13]
  logD: 2.72
MCF7 [14]
  Activity: 5.5%
MCF7 [15]
  IC50: 1.19 µM
Mus musculus [16]
  Activity: Non-Toxic
MCF7 [17]
  Activity: Non-Toxic
MCF7 [18]
  Activity: 93.3%
4T1 [19]
  inhibition: Active
[20]
  inhibition: Dose-dependent effect
[21]
  inhibition: Dose-dependent effect
MCF7 [22]
  Activity: 4.33%
4T1 [23]
  inhibition in vivo at 10 mg/kg/day: 26%
MCF7 [24]
  Activity: Non-Toxic
MCF7 [25]
  inhibition: Dose-dependent effect
[26]
  solubility: 70.8 µg/mL (≈ 155 µM)
4T1 [27]
  inhibition in vivo at 30 mg/kg/day: 47%
MCF7 [28]
  Activity: 31.59%
